# Shown are actives, neighbours in structure and some others; about 12% of the full set was active somewhere.
# Lmaj promast: reduces viability of Leishmania major promastigotes | inhibition, % at 10 µM | resazurin fluorescence viability | 200,000 compounds, 9% hits; in the data active = inhibition above about 50%;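 note: promastigotes grown with compound for 44 hours at 28 °C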
# ABCG2 inh: blocks JC-1 efflux by human ABCG2 transporter | Q9UNQ0 | IgMXP3 cells, flow cytometry | inhibition, % at 6.6 µM | 190,000 compounds, 0.1% hits | AID 1325;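 active = inhibition above 80%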;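 note: 0% = DMSO and 100% = nicardipine control wells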
#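 Test system: IgMXP3 (ABCG2) plus far-red-tagged CCRF-Adr (ABCB1) cells / Amount: 3 million cells/mL in well / Reagent: JC-1 transporter substrate / Timing: 10 min compound exposure, 25 °C / Signal: flow cytometry, 530 nm JC-1 signal / Read-out: percent efflux inhibition, scaled nicardipine 100% to DMSO 0% / Benchmarks: nicardipine as high control, DMSO as low control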
# WT yeast gro inh: growth inhibition of WT yeast, mitochondrial fusion screen; mitochondrial fusion phenotypic screen, WT strain; AID 1362; inhibition, % at 10 µM; 190,000 compounds, 2.1% hits; in the data active = inhibition above about 58%; tested in S. cerevisiae
# ABCB1 block: human ABCB1 inhibition, ABCG2 as counter-screen. CCRF-Adr cells, JC-1 efflux, flow cytometry. inhibition, % at 6.6 µM. 190,000 compounds, 0.067% hits; in the data active = inhibition above about 40%;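 note: 0% = vehicle and 100% = reference inhibitor; higher value means more JC-1 retained so stronger ABCB1 efflux block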
# Target sequence (P08183 whole entry, looked up): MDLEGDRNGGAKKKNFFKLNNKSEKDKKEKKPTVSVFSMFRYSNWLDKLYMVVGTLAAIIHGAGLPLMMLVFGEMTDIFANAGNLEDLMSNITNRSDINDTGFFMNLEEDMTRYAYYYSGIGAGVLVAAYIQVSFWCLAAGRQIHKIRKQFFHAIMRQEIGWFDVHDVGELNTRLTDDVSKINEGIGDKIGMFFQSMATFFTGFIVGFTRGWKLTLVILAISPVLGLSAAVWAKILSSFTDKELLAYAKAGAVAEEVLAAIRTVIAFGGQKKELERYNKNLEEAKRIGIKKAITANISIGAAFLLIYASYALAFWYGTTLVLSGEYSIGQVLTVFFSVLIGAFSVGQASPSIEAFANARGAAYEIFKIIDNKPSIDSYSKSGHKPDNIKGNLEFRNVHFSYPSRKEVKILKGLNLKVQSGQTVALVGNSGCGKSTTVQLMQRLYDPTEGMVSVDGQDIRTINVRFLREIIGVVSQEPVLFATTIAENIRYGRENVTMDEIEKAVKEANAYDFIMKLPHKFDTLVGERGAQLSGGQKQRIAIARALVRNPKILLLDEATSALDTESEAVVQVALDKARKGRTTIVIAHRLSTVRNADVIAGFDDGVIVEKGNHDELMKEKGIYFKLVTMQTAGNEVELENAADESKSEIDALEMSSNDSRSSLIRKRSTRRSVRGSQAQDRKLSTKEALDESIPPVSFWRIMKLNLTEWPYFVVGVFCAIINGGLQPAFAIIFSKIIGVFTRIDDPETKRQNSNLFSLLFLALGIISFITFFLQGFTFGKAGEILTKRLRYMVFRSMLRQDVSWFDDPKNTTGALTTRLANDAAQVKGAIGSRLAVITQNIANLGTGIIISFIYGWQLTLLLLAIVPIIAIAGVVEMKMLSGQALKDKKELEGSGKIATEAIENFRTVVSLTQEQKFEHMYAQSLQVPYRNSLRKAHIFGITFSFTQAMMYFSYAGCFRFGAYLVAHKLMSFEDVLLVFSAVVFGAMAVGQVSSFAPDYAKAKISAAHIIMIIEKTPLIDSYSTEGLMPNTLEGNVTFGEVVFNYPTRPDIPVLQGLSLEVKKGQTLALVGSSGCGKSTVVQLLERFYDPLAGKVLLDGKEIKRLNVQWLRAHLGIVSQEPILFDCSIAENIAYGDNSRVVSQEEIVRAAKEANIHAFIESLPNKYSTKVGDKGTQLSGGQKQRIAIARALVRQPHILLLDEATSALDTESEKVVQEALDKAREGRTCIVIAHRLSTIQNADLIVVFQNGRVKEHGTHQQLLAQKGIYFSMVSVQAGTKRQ
# RAM inhibit: blocks the yeast RAM network; S. cerevisiae dse1pr::URA3 reporter, 5-FOA growth OD615, 2 d; analog-sensitive cbk1-as2 kinase mutant strain; inhibition, % at 50 µM; 190,000 compounds, 1.8% hits;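 active = inhibition above a set limit, 3 SD over mean compound inhibition, cut at about 8.4% in these data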;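 note: 0% = DMSO-only wells with no growth and 100% = 10 µM 1-NA-PP1 full growth; inhibition rescues growth on 5-FOA so higher OD means more RAM inhibition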
# * marks the source's active call; other numbers are inactive results.
SMILES,Lmaj promast,ABCG2 inh,WT yeast gro inh,ABCB1 block,RAM inhibit
CCOC(=O)C1=C(C)Nc2sc(C(=O)c3ccc(F)cc3)c(N)c2C1c1ccc(C(=O)OC)cc1 (configuration not stated),91*,-1,87*,0,8
COCCNC(=O)c1cccc(Nc2nc(-c3ccccc3)c3cc(Cl)ccc3n2)c1,10,19,61*,3,5
Cc1cc(C)cc(-n2nnnc2SCC(=O)Nc2cccc(NC(=O)c3ccco3)c2)c1,40,2,-23,1,1
COc1cc(OC)c(N(C)S(=O)(=O)c2cccc(C(=O)OCC(=O)c3c[nH]c4ccccc34)c2)cc1Cl,97*,-8,15,0,4
CCOc1cc(S(=O)(=O)NCc2ccco2)c(OCC)cc1-n1cnnn1,0,3,-7,0,0
O=C(Nc1ccc(N2CCOCC2)nc1)c1cccs1,-4,5,-3,1,0
COc1ccc(O)c(C(=O)CC(=O)c2ccccc2)c1,23,4,7,1,2
COC(=O)CS(=O)(=O)c1cccc2cccnc12,-4,1,6,0,0
Cc1c(/C=N/NC(=O)c2ccccc2O)c2ccccn2c1C(=O)c1ccc(F)cc1,59*,-9,0,-1,5
CN1CCN(c2ccc(C(=O)c3ccccc3)cc2[N+](=O)[O-])CC1,81*,6,22,1,1
Cc1cc2c(cc(C(=O)NCCCN3CCOCC3)n2Cc2ccc(Cl)cc2)o1,99*,1,7,1,0
Cc1ccc([N+](=O)[O-])cc1S(=O)(=O)Nc1ccc(N2CCOCC2)cc1,6,0,-12,0,-1
CCN1C/C(=C/c2ccc(N3CCOCC3)cc2)C(=O)/C(=C/c2ccc(N3CCOCC3)cc2)C1,100*,18,14,1,1
COc1ccc(NC(=O)C2CCN(S(=O)(=O)c3ccc(C)cc3)CC2)cc1OC,-6,6,-3,1,3
COc1ccc(S(=O)(=O)Cc2ccc(C(=O)N3CCN(C(=O)c4ccco4)CC3)o2)cc1,-4,1,9,0,1
Cc1ccc(-c2cc(C(=O)NCc3ccc4c(c3)OCO4)[nH]n2)c(O)c1C,54*,6,2,1,4
O=C(c1ccc(Br)o1)N(Cc1ccccc1)Cc1ccccc1,7,12,79*,1,0
c1ccc(-c2csc(N3CCCCCC3)n2)cc1,-2,0,6,0,3
Cc1ccc(C)c(Nc2nc3c(S(=O)(=O)c4ccccc4)nnn3c3ccccc23)c1,44,-1,7,1,8.4*
O=C(NC(=S)Nc1cccc(NC(=O)c2ccccc2)c1)c1cccc([N+](=O)[O-])c1,2,-1,11,0,3
Cc1ccsc1CNC12CC3CC(CC(C3)C1)C2,3,1,6,1,0
CCOc1ccc(CCNc2ccc3nnc(-c4ccccc4)n3n2)cc1OCC,77*,17,1,2,3
COc1cc(NS(=O)(=O)c2ccc(N/C=C\C(=O)c3ccc(F)cc3)cc2)nc(OC)n1,30,17,2,1,4
COc1ccc(/C=N/n2c(N)c(S(=O)(=O)c3cccs3)c3nc4ccccc4nc32)cc1OC,62*,4,2,1,5
COc1ccc(C(C(=O)Nc2ccc(C(C)C)cc2)N(Cc2ccco2)C(=O)CC2NC(=O)NC2=O)cc1 (configuration not stated),4,-1,4,0,2
SMILES,Lmaj promast,ABCG2 inh,WT yeast gro inh,ABCB1 block,RAM inhibit
Clc1ccc(OCCOCCN2CCCCC2)c(Br)c1,100*,1,44,0,1
CCN1CCN(C(=S)Nc2ccc3nc(N4CCN(CC)CC4)cc(C)c3c2)CC1,30,3,-3,1,2
CN(/C=C/c1c([N+](=O)[O-])c(=O)n(C)c(=O)n1C)c1ccccc1,20,9,-16,2,0
CC(O)CNc1nc(Cl)c(C#N)s1 (configuration not stated),-1,0,-7,0,1
CCOc1ccccc1C(=O)N1CCN(C(c2ccccc2)c2ccccc2)CC1,95*,1,8,1,-1
CCCOc1ccc(CNCCCOCC)cc1OC,70*,7,-1,0,1
O=C(CN(C(=O)C1CSC(=O)C1)c1cccc(F)c1)NC1CCCC1 (configuration not stated),-9,5,9,3,3
O=c1ccnc(Nc2ccc3c(c2)OCCO3)[nH]1,-2,1,-6,0,1
O=C(C1CCCO1)N1CCN(C(=S)Nc2ccccc2)CC1 (configuration not stated),53*,-3,2,0,2
O=C(COC(=O)/C=C/c1ccco1)NCc1ccc2c(c1)OCO2,-6,14,8,4,3
CCOC(=O)c1[nH]c2cc(OC)c(OC)cc2c1NC(=O)CN(C)C1CCCCC1,61*,18,19,3,0
Cn1c(Cn2nnc3ccccc32)nnc1SCC(=O)Nc1nccs1,-7,6,-4,0,3
CS(=O)(=O)N(CC(=O)N1CCC(C(N)=O)CC1)c1ccc(Cl)c(C(F)(F)F)c1,-9,2,-24,1,2
Cc1ccc(N2CCN(C(=O)c3ccccc3NC(=O)C3CC=CCC3C(=O)O)CC2)cc1 (configuration not stated),-8,5,16,2,1
O=C(N/N=C1/SCC(=O)N1Cc1ccco1)c1ccccc1F,-4,5,-16,1,3
S=C(NNc1cccc(Cl)c1)NC1CCCCC1,31,9,61*,1,3
CCn1c(=N)n(CC(=O)C23CC4CC(CC(C4)C2)C3)c2ccccc21,62*,1,90*,1,0
C=CCOc1ccc(/C=N/NC(=O)CN(c2cc(Cl)ccc2OC)S(=O)(=O)c2ccc(C)c([N+](=O)[O-])c2)cc1,97*,4,-3,0,4
Cc1ccc(-n2c(O)c(C=Nc3ccc4c(c3)OCO4)c3ccccc3c2=O)cc1C,0,0,9,0,10*
N#CCSc1nc2sc3c(c2c(=O)n1C1CCCCC1)CCCC3,56*,11,9,0,1
CCc1cc2c(SCC#N)ncnc2s1,24,1,17,-1,0
Cc1ccc(NC(=S)N(CCN(C)C)C(C)c2ccco2)cc1C (configuration not stated),46,2,-4,3,-1
CC1Cc2ccccc2N1CC(=O)NC(=O)NC1CCCCC1 (configuration not stated),92*,0,-5,0,1
O=C(CCNC(=O)Cn1ccc2ccccc2c1=O)NCc1ccccn1,-4,-3,-6,0,0
CCOC(=O)CNS(=O)(=O)c1cc(-c2nn(C)c(=O)c3ccccc23)ccc1C,12,11,70*,2,1
C=C(C)C1CC=C(CN2CC(C)OC(C)C2)CC1 (configuration not stated),88*,1,10,0,1
O=C(c1ccncc1)N(c1ccc2oc3c(c2c1)CCCC3)S(=O)(=O)c1ccc(F)cc1,-5,13,44,6,0
CCCOc1ccc(N2C(=O)CC(SC(=N)N3N=C(c4ccccc4)CC3c3ccccc3)C2=O)cc1 (configuration not stated),98*,7,-13,1,5
